Efa HMGR inh: inhibitors of E. faecalis class II HMGR, primary screen, biochemical, Enterococcus faecalis. HMG-CoA reductase (Enterococcus faecalis, mvaE). purified E. faecalis HMGR, NADPH absorbance 340 nm kinetic. inhibition, % at 10 µM. actives 0.41% (n = 190,000);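 active = inhibition above a set limit, the median over all tested compounds plus 3 SD, cut at about 9.5% in these data; inconclusive = no clear call, values can overlap the other calls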;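 note: enzyme runs in reverse so mevalonate oxidation gives rising NADPH absorbance; 0% = complete reaction with DMSO and 100% = background rate lacking mevalonate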
RanGTP-Impb inh: inhibitors of RanGTP-importin-beta interaction, primary screen, biochemical, FRET, CFP-Ran, YFP-importin-beta, homogeneous; inhibition, % (test concentration not listed); actives 1.1% (n = 300,000); cell-free CFP-Ran/YFP-importin-beta FRET ratio; Ran GTPase (GTP-bound) - importin-beta complex; AID 2216, 2009;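 active = more than half of the replicate wells show a fall in the fluorescence ratio signal beyond about 16%, limit read from the data, passing the limit was not always enough; inconclusive = exactly half of the replicate wells pass the set limit; inactive = fewer than half of replicates pass the limit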;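 note: 0% = DMSO wells and 100% = Ran loaded with GDP instead of GTP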
Runt-CBFb FRET: inhibitors of RUNX1 Runt–CBFb binding, primary screen, biochemical, FRET, Cerulean-Runt, Venus-CBFb, uHTS; Runt-related transcription factor 1 (Homo sapiens) + Core-binding factor subunit beta …; actives 0.46% (n = 220,000); Cerulean-Runt/Venus-CBFb FRET ratio 530/480, 1 h; inhibition, % at 20 µM;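 active = inhibition over about 50% at 20 µM in the single-dose screen, limit read from the data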;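 note: 0% = DMSO wells and 100% = excess unlabeled CBFb competitor control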
Target sequence (Q01196 whole entry, looked up): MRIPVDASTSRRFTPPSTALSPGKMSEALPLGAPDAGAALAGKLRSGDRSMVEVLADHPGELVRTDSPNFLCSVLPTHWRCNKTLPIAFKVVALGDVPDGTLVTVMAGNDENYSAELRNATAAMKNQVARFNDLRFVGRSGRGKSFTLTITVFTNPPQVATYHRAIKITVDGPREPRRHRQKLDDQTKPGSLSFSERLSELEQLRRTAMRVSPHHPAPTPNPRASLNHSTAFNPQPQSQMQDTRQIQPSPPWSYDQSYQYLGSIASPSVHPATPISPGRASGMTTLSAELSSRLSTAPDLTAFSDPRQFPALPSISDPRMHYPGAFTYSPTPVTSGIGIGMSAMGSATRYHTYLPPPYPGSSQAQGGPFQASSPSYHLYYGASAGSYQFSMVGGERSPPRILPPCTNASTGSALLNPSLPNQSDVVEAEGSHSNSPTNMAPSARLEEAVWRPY
Target sequence (Q13951 whole entry, looked up): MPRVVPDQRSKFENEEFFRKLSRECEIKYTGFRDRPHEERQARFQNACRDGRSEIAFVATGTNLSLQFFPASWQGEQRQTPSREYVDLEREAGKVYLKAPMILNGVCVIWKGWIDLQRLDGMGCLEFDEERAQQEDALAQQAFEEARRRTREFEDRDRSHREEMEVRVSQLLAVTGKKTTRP
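Schedule: protein complex preformed 1 h, compound exposure 1 h, room temperature, dark; test system: Cerulean-labeled Runt domain protein; amount: 100 nM per protein; buffer or medium: Tris 50 mM pH 7.5, KCl, K2SO4, 0.01% BSA; read-out: loss of energy transfer signal; detection: FRET fluorescence; controls: 5 µM unlabeled CBFb as full-inhibition high control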
Runt-SMMHC FRET: inhibitors of RUNX1 Runt–CBFb-SMMHC binding, primary screen, biochemical, FRET, Cerulean-Runt, Venus-CBFb-SMMHC, uHTS. Runt-related transcription factor 1 (Homo sapiens) + Core-binding factor subunit beta …. Cerulean-Runt/Venus-CBFb-SMMHC FRET ratio 530/480, 1 h. inhibition, % at 20 µM. actives 0.74% (n = 220,000);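 active = mean inhibition across duplicate retests at 20 µM reaching about 50%, limit read from the data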;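 note: 0% = DMSO wells and 100% = wells with excess untagged CBFb-SMMHC; inhibitors lower the FRET ratio by blocking Runt binding to CBFb-SMMHC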
PHOSPHO1 block: PubChem AID 1565; Phosphoethanolamine/phosphocholine phosphatase (Homo sapiens), Q8TCT1; recombinant PHOSPHO1, absorbance phosphatase assay; inhibition, % at 13.3 µM; actives 1.1% (n = 290,000); in the data active = inhibition above about 60%
Wee1 stabilizer: Wee1 degradation inhibitors, primary screen, cell-based, HeLa, Wee1K328M-luciferase, luminescence | HeLa Luc-Wee1K328M stability; 100% = proteasome inhibitor MG132 effect | reporter increase, % at 5 µM | actives 1.2% (n = 220,000) | AID 1321, 2008;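 active = activation above the mean of all tested compounds plus 3 SD, set per screening run, cut at about 8.8% in these data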;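 note: cells exposed to compound for 20 h before luminescence read; 0% = DMSO alone and 100% = MG132 at 30 µM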
Starred values were filed as active, the others as inactive; ? = inconclusive; · = no result shown. Rows were chosen to be rich in hits. Some 3.4% of all compounds tested hit in one or more screens of this group.

SMILES	Efa HMGR inh	RanGTP-Impb inh	Runt-CBFb FRET	Runt-SMMHC FRET	PHOSPHO1 block	Wee1 stabilizer
CC1CCCCC1NC(=O)c1ccc2c(c1)[nH]c(=O)n2C1CCCC1 (stereo unspecified)	1.6	-3.8	-5.7	-2.3	-1.5	-1.0
Cc1cc(OCC(=O)Nc2ccc(N3CCN(C(=O)c4ccco4)CC3)cc2)cc(C)c1Cl	-2.8	3.8	-9.3	-20.9	72.9*	-0.7
COC(=O)CCN1CCN(S(=O)(=O)c2ccccc2Br)CC1	-7.1	4.2	-1.9	1.8	61.5*	1.1
C=CCn1c(NC(=O)c2ccc(Br)o2)c(C(=O)OCC)sc1=S	-3.0	6.7	23.8	9.7	85.4*	-0.2
Cc1cc(C)n2cc(CSc3nnc(N)s3)nc2n1	0.3	0.3	3.3	-0.2	71.3*	1.6
CCc1ccc(NC(=O)C/C(C)=N/NC(=O)COc2ccccc2C)cc1	·	23.1	·	·	23.3	·
N#CCCn1cc(C(=O)Nc2cccc(C(=O)O)c2)c(-c2ccc(Cl)cc2)n1	·	-3.0	·	·	18.9	·
Cc1ccc(-c2csc3ncnc(Cl)c23)cc1	-1.2	-3.9	-1.0	-4.5	2.6	-0.3
Cc1ccc2nc(-c3ccc(NC(=O)CSc4nc(N)cc(=O)[nH]4)cc3)sc2c1	·	2.8	0.0	4.4	24.8	10.7*
O=C(NC(=S)NCC1CCCO1)c1ccccc1 (stereo unspecified)	-3.1	-0.2	1.9	-4.0	5.7	9.0*
COC(=O)C1=CN(Cc2ccc(OC)cc2)C=C(C(=O)OC)C1c1cccs1	-6.3	-1.6	15.8	39.1	32.2	-1.8
O=C1CC(C(=O)Nc2ccccc2)S/C(=N\N=C\c2ccco2)N1 (stereo unspecified)	-4.3	-1.7	2.2	4.7	-20.2	-1.3
COc1ccc(S(=O)(=O)N2CCC(Nc3ccccc3Cl)CC2)cc1	·	0.9	·	·	61.0*	·
Cc1ccc(NC(=O)CCS(=O)(=O)c2ccc3nc(C)sc3c2)cc1	·	-1.7	·	·	-108.9	·
O=C1c2ccccc2C(=O)N1CCSc1n[nH]c(=S)s1	-5.1	2.9	16.6	-2.0	98.8*	-2.1
CCCCn1c(NS(=O)(=O)c2ccccc2)c(S(=O)(=O)c2ccc(C)cc2)c2nc3ccccc3nc21	-2.2	51.3*	5.5	53.2*	-13.9	-1.1
COc1ccc2nc(C)c(C(N)=O)cc2c1	-3.3	?	-0.1	1.9	44.8	-1.3
CCOC(=O)C1(Cc2ccc(OC)cc2)CCN(C(=O)CCn2cccn2)CC1	·	-11.5	0.9	1.4	21.9	6.7
CCOC(=O)C1(Cc2cccc(OC)c2)CCN(Cc2cccnc2)CC1	1.4	55.5*	·	·	-10.2	-2.8
Cc1ccccc1-n1c(C)nnc1SCC(=O)NCC1CCCO1 (stereo unspecified)	-6.5	-1.7	-1.2	0.1	66.8*	-1.5
O=C(O)c1ccc2c3c(cccc13)C(=O)N(c1ccccc1)C2=O	-0.9	?	-0.7	119.9	35.7	2.4
CCOc1ccccc1NC(=O)CSc1nnc(CCC(=O)Nc2ccccc2F)n1C	·	4.4	·	·	28.0	·
COc1cc2c(C(=O)N3CCN(c4ccccc4C)CC3)c(C)oc2cc1Br	1.1	-3.4	-0.2	-3.5	1.7	1.3
CC1CCN(C(=O)CCc2nnc3ccc(NCCCN4CCCC4=O)nn23)CC1	·	-3.2	·	·	7.9	·
O=C(NC1CCCCC1)C(c1ccncc1)N(C(=O)Cc1cccs1)c1ccccc1 (stereo unspecified)	-9.6	-0.2	·	·	-3.4	0.8
O=C(CN1CCN(S(=O)(=O)c2ccc(Cl)cc2)CC1)NC1CCCC1	·	4.3	·	·	35.2	·

Source: PubChem
